Laboratory results: publication PMC12800337 (Nature Communications, 2025)
Where a SMILES comes first, the peptide text is derived from it. The star is where a group is joined. 5FAM = O=C1OC2(c3ccc(O)cc3Oc3cc(O)ccc32)c2ccc(C(=O)*)cc21; βAla = NCCC(=O)O; X1 = OB(O)C*

Key:
HEK 293 = experiment: Mammalian cell staining, confocal microscope; assay type: cell-based, human; settings: P2 5 µM, compared to the brightness detected on S. aureus
Method in brief: (§1)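 Cells at 70% confluence detached with trypsin-EDTA and seeded at 1 × 10⁵ cells/well in glass-bottom dishes, then grown for 24 h. Medium replaced with PBS containing fluorescein-labelled test peptide; incubated 30 min at 37 °C. Washed three times with PBS, given fresh medium, imaged by confocal microscopy (40× oil, argon laser at 10%). Representative of 2 independent experiments.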

S. aureus [1] = experiment: Mannitol inhibition assay of Fl-P2 binding; assay type: cell-based, Staphylococcus aureus; settings: 50 mM mannitol, P2 2 µM, flow cytometry
S. aureus (MTCC 7443) = experiment: S. aureus staining, flow cytometry median fluorescence; assay type: cell-based, Staphylococcus aureus; settings: 2 µM, PBS pH 7.4, 30 min, washed, flow cytometry median value
[2] = Serum stability assay of peptides; assay type: in vitro ADME; settings: human serum, fluorophore unlabeled peptides, HPLC
Method in brief: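 Test peptide incubated in human serum; the remaining intact peptide was monitored by HPLC to derive half-life. Mean ± SEM from 3 independent replicates.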

S. aureus [3] = experiment: Confocal imaging of stained S. aureus; assay type: cell-based, Staphylococcus aureus; settings: confocal optical sectioning of stained S. aureus cells
Method in brief: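 S. aureus (MTCC 7443) incubated with fluorescein-labelled test peptide for 30 min at 37 °C, washed three times in PBS. 5 µL of cells pressed under a coverslip on a glass slide to a single cell layer. Imaged by laser-scanning confocal microscopy with optical sectioning: 40× oil objective, argon laser at 10% power, gain 900–1100 HV, offset −0.5%. Representative of 2 independent experiments.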

A549 = experiment: Mammalian cell staining, confocal microscope; assay type: cell-based; settings: P2 5 µM, compared to the brightness detected on S. aureus
Method in brief: as §1

E. coli (MTCC 1687) = experiment: E. coli staining; assay type: cell-based; settings: P2 5 μM, confocal microscope
Method in brief: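 E. coli and S. aureus each diluted 1:100 from secondary culture and grown to OD₆₀₀ 0.4, then mixed and pelleted at 5000 × g. Pellet incubated with fluorescein-labelled test peptide in PBS (pH 7.4) at 37 °C for 30 min. Washed twice in PBS, resuspended in 100 µL PBS, imaged by confocal microscopy (40× oil, argon laser). Representative of 2 independent experiments.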

[4] = Stability of BA-modified proteins as lyophilized powder; assay type: physicochemical; settings: purified protein, confirmed by deconvoluted mass

Molecule: CSCC[C@H](NC(=O)[C@H](CCCNC(=N)N)NC(=O)[C@H](CCCNC(=N)N)NC(=O)[C@H](CCCCN)NC(=O)[C@H](C)NC(=O)[C@H](CCCNC(=N)N)NC(=O)CNC(=O)[C@@H](NC(=O)CCNC(=O)c1ccc2c(c1)C(=O)OC21c2ccc(O)cc2Oc2cc(O)ccc21)[C@@H](C)O)C(=O)N[C@@H](CSCB(O)O)C(=O)N[C@@H](Cc1ccc(O)cc1)C(=O)N[C@@H](CSCB(O)O)C(=O)N[C@@H](CCCNC(=N)N)C(=O)N[C@@H](CCCNC(=N)N)C(N)=O [P2] ({5FAM-βAla}-TGRAKRRMC(X1)YC(X1)RR-NH2)
- staining of HEK 293 cells (HEK 293): minimal staining
- staining ability of P2 after mannitol complexation (reduced to) (S. aureus [1]): ~ 60%
- S. aureus staining efficiency relative to P0 and P3 (S. aureus (MTCC 7443)): ~ 40 fold
- serum half-life relative to parent UBI peptide (P0) [2]: around 14 times
- uptake in bacterial cytosol (optical sectioning) (S. aureus [3]): uptake of P2 in bacterial cytosol
- staining of A549 cells (A549): minimal staining
- staining of E. coli (E. coli (MTCC 1687)): no significant staining

Molecule: BSA-BA: BSA with methylene-BA at a single free thiol site
- stability as a lyophilized powder (in words) [4]: stable for over a week

Molecule: TGRAKRRMCYNRR-NH2 [P1]
- S. aureus staining efficiency relative to P0 and P3 (S. aureus (MTCC 7443)): ~ 8 fold

Molecule: lysozyme-BA: lysozyme with methylene-BA conjugates at Cys6 and Cys115 (major product)
- stability as a lyophilized powder (in words) [4]: stable for over a week
